Structures are written as SMILES. Calls of active or inactive are those of the source. No cut-off for these calls is given here. Some results are limits rather than exact numbers.

The text below walks through data of ChEMBL document CHEMBL4145466, “Design, synthesis, and biological evaluation of novel combretastatin A-4 thio derivatives as microtubule targeting agents” (Eur J Med Chem, 2018).

Data set [1] relates to A-431. The experiment in a line: Cytotoxicity against human A431 cells after 48 hrs by MTT assay. Format: functional, cell-based. To be noted: A-431, 48 h. Summed up: (§1)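 Cells in DMEM with 10% FBS were plated at 2 × 10^4 per well and left overnight, then treated for 48 h at 0.6–20 µM (six concentrations) from 10 mM DMSO stocks. MTT was added for 2 h, and formazan was dissolved in DMSO and read at 570 nm. Viability was expressed as % of control, with IC50 taken from dose-response curves. Results are mean ± SD of three independent experiments.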

Data set [2] relates to MCF7. The experiment in a line: Cytotoxicity against human MCF7 cells after 48 hrs by MTT assay. To be noted: MCF7, 48 h. Format: functional, cell-based. Summed up: as §1
The test system of data set [3] is MDA-MB-231. The experiment in a line: Cytotoxicity against human MDA-MB-231 cells after 48 hrs by MTT assay. It counts as functional, cell-based. To be noted: MDA-MB-231, 48 h. Put shortly: as §1
Data set [4] relates to SK-OV-3. The experiment in a line: Cytotoxicity against human SKOV3 cells after 48 hrs by MTT assay. It counts as functional, cell-based. The note with it: SK-OV-3, 48 h. Put shortly: as §1
Data set [5] can be described thus: Cytotoxicity against human CCD39Lu cells after 48 hrs by MTT assay. Format: cell-based. Put shortly:
as §1

Data set [6] concerns HeLa. The experiment in a line: Cell cycle arrest in human HeLa cells assessed as accumulation of cells at G2/M phase at 0.1 to 1 uM after 24 hrs by propidium iodide staining-based FACS analysis. It counts as functional. Put shortly:
(§2)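 Cells were seeded at 5 × 10^5 per well in DMEM with 10% FBS and left overnight, then exposed to 0.1, 0.5 or 1 µM for 24 h. DMSO served as the negative control and 50 nM camptothecin as the positive control. Cells were trypsinized, fixed in 70% ethanol for 30 min at 4 °C, stained with 50 µg/mL PI plus 100 µg/mL RNase A for 30 min in the dark, and analysed by flow cytometry. Results are mean ± SD of three experiments, compared by ANOVA with Dunnett's test.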

Data set [7] has as its system HaCaT. The experiment in a line: Cell cycle arrest in human HaCaT cells assessed as accumulation of cells at G2/M phase at 0.1 to 1 uM after 24 hrs by propidium iodide staining-based FACS analysis. Summed up: as §2
Data set [8] deals with T1, Tubulin (Homo sapiens) (UniProt P68371+Q9H4B7+P0DPH7+P68366+Q13509+Q71U36+P04350+Q3ZCM7+P07437+P68363+Q9BQE3+Q6PEY2+Q13885+Q9BVA1+Q9BUF5). The experiment in a line: Inhibition of tubulin polymerization in human A431 cells assessed as chromatin condensation at 1 uM after 24 hrs by Hoechst 33258 staining-based fluorescence microscopic analysis. Format: cell-based. Summed up:
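Cells were seeded at 12.5 × 10^4 per well and treated at 1 µM for 24 h. They were stained with Hoechst 33258 (10 µg/mL, 30 min, 37 °C), fixed in 4% formaldehyde, permeabilized with 1% Triton X-100 and blocked in 2% BSA. Anti-α-tubulin-FITC (1:50) was applied overnight at 4 °C, and cells were imaged by fluorescence microscopy.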

Data set [9] deals with T1, Tubulin (Homo sapiens). The experiment in a line: Inhibition of tubulin polymerization in human MDA-MB-231 cells assessed as micronuclei formation at 1 uM after 24 hrs by ELISA. Format: cell-based.
Data set [10] concerns A-431. The experiment in a line: Induction of apoptosis in human A431 cells assessed as increase in histone-associated DNA fragments in mononucleosomes after 24 hrs by ELISA. Format: functional, cell-based. Summed up:
(§3)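 Cells (2 × 10^4) were incubated for 24 h at 0.1, 0.5 or 1 µM, lysed and centrifuged. Supernatants went onto a streptavidin plate with anti-histone-biotin and anti-DNA-peroxidase for 2 h, followed by ABTS for 30 min and a reading at 405 nm. Nucleosome content was expressed as an enrichment factor, as mean ± SD of three experiments.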

In data set [11] the test system is HeLa. The experiment in a line: Induction of apoptosis in human HeLa cells assessed as increase in histone-associated DNA fragments in mononucleosomes after 24 hrs by ELISA. It counts as functional, cell-based. Put shortly:
as §3

Data set [12] relates to MCF7. The experiment in a line: Induction of apoptosis in human MCF7 cells assessed as increase in histone-associated DNA fragments in mononucleosomes after 24 hrs by ELISA. Format: functional, cell-based. Put shortly: as §3
Data set [13] relates to HaCaT. The experiment in a line: Induction of apoptosis in human HaCaT cells assessed as increase in histone-associated DNA fragments in oligonucleosomes after 24 hrs by ELISA. It counts as cell-based. Put shortly: as §3
Data set [14] has as its system MCF7. The experiment in a line: Induction of apoptosis in human MCF7 cells assessed as increase in histone-associated DNA fragments in oligonucleosomes after 24 hrs by ELISA. Format: functional, cell-based. Put shortly:
as §3

Data set [15] concerns SK-OV-3. The experiment in a line: Induction of apoptosis in human SKOV3 cells assessed as increase in histone-associated DNA fragments in oligonucleosomes after 24 hrs by ELISA. It counts as functional, cell-based. Put shortly:
as §3

Data set [16] addresses T1, Tubulin (Homo sapiens). The experiment in a line: Inhibition of tubulin polymerization in human A431 cells assessed as micronuclei formation at 1 uM after 24 hrs by Hoechst 33258/FITC staining-based flow cytometric analysis. Format: cell-based.
For data set [17], the target named is T1, Tubulin (Homo sapiens). The experiment in a line: Inhibition of tubulin polymerization in human HeLa cells assessed as perturbation in cytoskeleton structure at 1 uM after 24 hrs by ELISA. Format: cell-based.
Data set [18] deals with T1, Tubulin (Homo sapiens). The experiment in a line: Inhibition of tubulin polymerization in human MDA-MB-231 cells assessed as perturbation in cytoskeleton structure at 1 uM after 24 hrs by ELISA. Format: cell-based.
Data set [19] deals with Tubulin. The experiment in a line: Inhibition of tubulin polymerization in human HaCaT cells assessed as perturbation in cytoskeleton structure at 1 uM after 24 hrs by Hoechst 33258/FITC staining-based […]. Format: cell-based. Put shortly: (§4)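 Cells seeded at 12.5 × 10^4 per well and exposed to 1 µM compound for 24 h. Nuclei were stained with Hoechst 33258 (10 µg/mL, 30 min, 37 °C), then fixed in 4% formaldehyde/PBS (15 min, RT). Cells were permeabilized with 1% Triton X-100, blocked with 2% BSA/PBS for 1 h, and incubated with anti-α-tubulin-FITC (1:50) overnight at 4 °C. Imaged by fluorescence microscopy.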

Data set [20] has as its target T1, Tubulin (Homo sapiens). The experiment in a line: Inhibition of tubulin polymerization in human MDA-MB-231 cells assessed as perturbation in cytoskeleton structure at 1 uM after 24 hrs by Hoechst 33258/FITC staining-based flow cytometric analysis. It counts as cell-based.
The target in data set [21] is T1, Tubulin (Homo sapiens). The experiment in a line: Inhibition of tubulin polymerization in human SKOV3 cells assessed as perturbation in cytoskeleton structure at 1 uM after 24 hrs by Hoechst 33258/FITC staining-based flow cytometric analysis. It counts as cell-based. Put shortly: as §4
Data set [22] concerns HeLa. The experiment in a line: Potency index, ratio of CA-4 IC50 to compound IC50 for cytotoxicity against human HeLa cells. Format: functional.
Data set [23] relates to A-431. The experiment in a line: Induction of apoptosis in human A431 cells assessed as increase in histone-associated DNA fragments in mononucleosomes at 0.1 uM after 24 hrs by ELISA. It counts as functional, cell-based. Summed up:
as §3

Data set [24] concerns MCF7. The experiment in a line: Induction of apoptosis in human MCF7 cells assessed as increase in histone-associated DNA fragments in mononucleosomes at 0.1 uM after 24 hrs by ELISA. It counts as functional, cell-based. Summed up: as §3
In data set [25] the test system is SK-OV-3. The experiment in a line: Induction of apoptosis in human SKOV3 cells assessed as increase in histone-associated DNA fragments in mononucleosomes at 0.1 uM after 24 hrs by ELISA. It counts as functional, cell-based. Summed up:
as §3

The test system of data set [26] is A-431. The experiment in a line: Induction of apoptosis in human A431 cells assessed as increase in histone-associated DNA fragments in oligonucleosomes at 0.1 uM after 24 hrs by ELISA. Format: functional, cell-based. Put shortly:
as §3

Data set [27] has as its system HeLa. The experiment in a line: Induction of apoptosis in human HeLa cells assessed as increase in histone-associated DNA fragments in oligonucleosomes at 0.1 uM after 24 hrs by ELISA. Format: functional, cell-based. Summed up:
as §3

Data set [28] concerns SK-OV-3. The experiment in a line: Induction of apoptosis in human SKOV3 cells assessed as increase in histone-associated DNA fragments in oligonucleosomes at 0.1 uM after 24 hrs by ELISA. It counts as functional, cell-based. Summed up: as §3

As for `COc1ccc(-c2ocnc2-c2cc(Br)c(OC)c(OC)c2)cc1SC`, the IC50 in [1] is 430 nM; in data set [2], 2780 nM; in [3], 920 nM; in data set [4], 1160 nM; in [5] it was above 20000 nM. The Activity result was “Dose-dependent effect” in data set [6]; “Toxic” in data set [7]; “Dose-dependent effect” in data set [10]; “Dose-dependent effect” in data set [11]; “Dose-dependent effect” in data set [12]; “Dose-dependent effect” in [13]. The Activity result in data set [14] and in [15] was “Dose-dependent effect” in each case. In addition, the inhibition result in data set [8], in data set [9], in data set [16], in data set [17], in data set [18] and in [20] was “Active” throughout. For the same molecule, the inhibition result in data set [21] is “Active”. Also, in data set [19], the “inhibition (INH)” value is “Active”.
`COc1ccc(-c2ocnc2-c2cc(OC)c(SC)c(OC)c2)cc1O`: the 50% inhibitory concentration (IC50) in [1] is 250 nM; in [2], 450 nM; in data set [3], 710 nM; in data set [4] it was 250 nM; in data set [5], above 20000 nM. Besides, the “Ratio IC50” value in [22] was found to be 10. Moreover, the Activity entry in [7] is recorded as “Toxic”. Also, the inhibition entry in [9], in [16], in [17], in data set [18], in data set [20] and in [21] was “Active” each time. The result in data set [23], in data set [24], in data set [25], in [26], in data set [27] and in data set [28] was Active. Further, the “inhibition (INH)” value in data set [19] is given as “Active”.
